Drawing on ChEMBL document CHEMBL3286319, “Hyafurones, hyapyrrolines, and hyapyrones: polyketides from Hyalangium minutum” (J Nat Prod, 2014), this text covers MIC, Activity and IC50 for 7 compounds.

≈ marks a conversion by molar mass, not a printed value. Calls of active or inactive are those of the source. No cut-off for these calls is given here. Bounds are passed on as bounds.

One experiment concerns Escherichia coli. Description: Antibacterial activity against Escherichia coli TolC by serial dilution method. In kind it is functional.
A further experiment has as its system Staphylococcus aureus. Description: Antibacterial activity against Staphylococcus aureus by serial dilution method. It counts as functional.
Another experiment concerns Mucor hiemalis. Briefly: Antifungal activity against Mucor hiemalis by serial dilution method. In kind it is functional. Put shortly:
(§1)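 MIC by 1:1 serial dilution in 96-well microtiter plates. Yeasts and fungi were grown in MYC medium (1.0% glucose, 1.0% phytone peptone, 50 mM HEPES, pH 7.0).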

In a further experiment the test system is Candida albicans. Briefly: Antifungal activity against Candida albicans by serial dilution method. It counts as functional. Put shortly:
as §1

In another experiment the test system is Mycolicibacterium phlei. Description: Antibacterial activity against Mycobacterium phlei by serial dilution method. It counts as functional.
Experiment [1] relates to Chromobacterium violaceum. Description: Antibacterial activity against Chromobacterium violaceum by serial dilution method. It counts as functional.
For experiment [2], the system named is Schizosaccharomyces pombe. Description: Antifungal activity against Schizosaccharomyces pombe by serial dilution method. It counts as functional. Put shortly: as §1
Another experiment has as its system Micrococcus luteus. Description: Antibacterial activity against Micrococcus luteus by serial dilution method. It counts as functional.
A further experiment concerns Rhodotorula glutinis. Description: Antifungal activity against Rhodotorula glutinis by serial dilution method. It counts as functional. Put shortly: as §1
For a further experiment, the system named is Pseudomonas aeruginosa. Description: Antibacterial activity against Pseudomonas aeruginosa by serial dilution method. It counts as functional.
The next experiment relates to Nocardia. Description: Antibacterial activity against Nocardia flava by serial dilution method. It counts as functional.
A further experiment has as its system Wickerhamomyces anomalus. Briefly: Antifungal activity against Pichia anomala by serial dilution method. In kind it is functional. The conditions noted are these: Hansenula anomala. Put shortly: as §1
The subject of the next experiment is Plasmodium falciparum. Briefly: Antiparasitic activity against Plasmodium falciparum K1. In kind it is functional, organism-based.
Experiment [3] has as its system Trypanosoma brucei rhodesiense. Briefly: Antiparasitic activity against Trypanosoma brucei rhodesiense. In kind it is functional, organism-based.
Another experiment has as its system Trypanosoma cruzi. Briefly: Antiparasitic activity against Trypanosoma cruzi. It counts as functional, organism-based.
The test system of another experiment is Leishmania donovani. Briefly: Antiparasitic activity against Leishmania donovani axenic amastigotes. In kind it is functional, organism-based.
In the next experiment the test system is HUVEC. Description: Cytotoxicity against HUVEC by MTT assay. In kind it is cell-based. The following applies: Homo sapiens.
A further experiment relates to L929. Briefly: Cytotoxicity against mouse L929 cells by MTT assay. In kind it is cell-based. (Tetrazolium dyes change colour on reduction, which living cells bring about.)

As a reminder, the MIC is the lowest concentration found to suppress growth. Take `CC1=C(O)C(C)O/C(=C/CC(O)\C=C/C=C/C(C)=C/C=C/C(C)C(O)C(C)CCc2ccccc2)C1=O` (stereo not given): the MIC was over 67 µg/mL in the experiment with Escherichia coli; over 67 µg/mL in the experiment with Staphylococcus aureus; at most 67 µg/mL with Mucor hiemalis (read-out: MIC); over 67 µg/mL against Candida albicans; over 67 µg/mL in the experiment with Mycolicibacterium phlei; over 67 µg/mL in experiment [1]. In addition, the MIC (in [2]; with Micrococcus luteus; in the experiment on Rhodotorula glutinis; with Pseudomonas aeruginosa; in the experiment with Nocardia; with Wickerhamomyces anomalus) was over 67 µg/mL each time.

As a reminder, the IC50 is the point on the concentration scale where inhibition reaches its midpoint. As for `CC1=C(CC(O)CC(O)\C=C/C=C/C(C)=C/C=C/C(C)C(O)C(C)CCc2ccccc2)OC(C)(O)C1=O` (stereo not given), the MIC (against Escherichia coli; against Staphylococcus aureus; with Mucor hiemalis; against Candida albicans; with Mycolicibacterium phlei; in experiment [1]) was over 67 µg/mL each time. Besides, the MIC (in experiment [2]; against Micrococcus luteus; against Rhodotorula glutinis; against Pseudomonas aeruginosa; against Nocardia; against Wickerhamomyces anomalus) was over 67 µg/mL throughout. For the same compound, the outcome (in the experiment with Plasmodium falciparum; in [3]; in the experiment on Trypanosoma cruzi; in the experiment with Leishmania donovani) was inactive. This compound also had an IC50 in the experiment with HUVEC of 2.67 µM.

On to `CC1=C(CC(O)CC(O)\C=C/C=C/C(C)=C/C=C/C(C)C(O)C(C)CCc2ccccc2)[N+](C)(CCO)C(C)(O)C1=O` (stereo not given), for which the MIC (in the experiment on Escherichia coli; in the experiment on Staphylococcus aureus; in the experiment on Mucor hiemalis (read-out: MIC); in the experiment with Candida albicans; against Mycolicibacterium phlei; in [1]) was over 67 µg/mL each time. Further, the MIC (in [2]; in the experiment with Micrococcus luteus; against Rhodotorula glutinis; in the experiment with Pseudomonas aeruginosa; in the experiment with Nocardia (read-out: MIC); with Wickerhamomyces anomalus) was over 67 µg/mL each time.

For the compound `CC1=C(CC(O)CC(O)\C=C/C=C/C(C)=C/C=C/C(C)C(O)C(C)CCc2ccccc2)N(CCO)C(C)(O)C1=O` (stereo not given), the MIC (in the experiment on Escherichia coli; against Staphylococcus aureus; with Mucor hiemalis; in the experiment with Candida albicans; with Mycolicibacterium phlei; in experiment [1]) was over 67 µg/mL in each case. In addition, the MIC (in experiment [2]; against Micrococcus luteus; in the experiment with Rhodotorula glutinis; against Pseudomonas aeruginosa; in the experiment on Nocardia; against Wickerhamomyces anomalus) was over 67 µg/mL each time.

As to `CC1=C(/C=C/CC(O)\C=C/C=C/C(C)=C/C=C/C(C)C(O)C(C)CCc2ccccc2)OC(C)(O)C1=O` (stereo not given), the MIC (with Escherichia coli; against Staphylococcus aureus; with Mucor hiemalis; in the experiment with Candida albicans; in the experiment with Mycolicibacterium phlei; in experiment [1]) was over 67 µg/mL in each case. Further, the MIC in experiment [2] was over 67 µg/mL; against Micrococcus luteus, over 67 µg/mL; in the experiment on Rhodotorula glutinis, over 67 µg/mL; in the experiment on Pseudomonas aeruginosa, over 67 µg/mL; in the experiment on Nocardia (read-out: MIC) it was 8.3 µg/mL (≈ 16.4 µM); against Wickerhamomyces anomalus, over 67 µg/mL.

In the case of `CC1=C(CC(O)CC(O)/C=C/C=C/C(C)=C/C=C/C(C)C(O)C(C)CCc2ccccc2)OC(C)(O)C1=O` (stereo not given), the MIC (against Escherichia coli; in the experiment on Staphylococcus aureus; in the experiment on Mucor hiemalis; in the experiment with Candida albicans; against Mycolicibacterium phlei; in experiment [1]) was over 67 µg/mL in each case. Moreover, the MIC (in experiment [2]; with Micrococcus luteus; with Rhodotorula glutinis; with Pseudomonas aeruginosa; against Nocardia; against Wickerhamomyces anomalus) was over 67 µg/mL each time.

Turning to `CC(/C=C/CCCC/C=C/c1oc(=O)c(C)c(O)c1C)=C\C=C\C(C)C(O)C(C)CCc1ccccc1` (stereo not given), the MIC is over 67 µg/mL in the experiment with Escherichia coli; over 67 µg/mL against Staphylococcus aureus; 33.3 µg/mL (≈ 66 µM) in the experiment on Mucor hiemalis (read-out: MIC); over 67 µg/mL with Candida albicans; over 67 µg/mL against Mycolicibacterium phlei; over 67 µg/mL in [1]. Also, the minimal inhibitory concentration (MIC) in experiment [2] was over 67 µg/mL; against Micrococcus luteus, over 67 µg/mL; in the experiment with Rhodotorula glutinis it was over 67 µg/mL; with Pseudomonas aeruginosa, over 67 µg/mL; in the experiment with Nocardia (read-out: MIC), 16.6 µg/mL (≈ 32.9 µM); with Wickerhamomyces anomalus it was over 67 µg/mL. This compound also came in with an IC50 in the experiment on L929 of 22 µM.
